From ChEMBL document CHEMBL1132562, “Ajoene is an inhibitor and subversive substrate of human glutathione reductase and Trypanosoma cruzi trypanothione reductase: crystallographic, kinetic, and spectroscopic studies” (J Med Chem, 1999) come the findings set out here.

Substrate in data set [1]: C=CCSS/C=C/C[S+]([O-])CC=C
The data set is described as follows: (§1) Km value determined against Trypanothione reductase (TR). To be noted: Trypanosoma cruzi. The method in brief:
(§2)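 T. cruzi trypanothione reductase, recombinant, with NADPH and ajoene as substrate in TR assay buffer (40 mM Hepes, 1 mM EDTA, pH 7.5) at 25 °C. NADPH oxidation followed as absorbance decrease at 340 nm. Controls held only NADPH and enzyme, giving the intrinsic oxidase activity.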

Substrate in data set [2]: C=CCSS/C=C\C[S+]([O-])CC=C
The data set is described as §1. The note with it: Trypanosoma cruzi. An outline of the steps: as §2

Substrate in data set [3]: C=CCSS/C=C/C[S+]([O-])CC=C
The data set is described as follows: Kcat value determined against Trypanothione reductase (TR) by oxidation of NADPH. The note with it: Trypanosoma cruzi. An outline of the steps: as §2

Substrate in data set [4]: C=CCSS/C=C\C[S+]([O-])CC=C
Description: Km value determined against Trypanothione reductase (TR) by oxidation of NADPH. To be noted: Trypanosoma cruzi.

Substrate in data set [5]: C=CCSS/C=C/C[S+]([O-])CC=C
The data set is described as follows: (§3) Km value determined against human Glutathione reductase (GR) by oxidation of NADPH. An outline of the steps: (§4)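 Recombinant human glutathione reductase in GR assay buffer (phosphate, 200 mM KCl, 1 mM EDTA, pH 6.9) at 25 °C with 150 μM NADPH and ajoene or DATS as substrate. NADPH consumption read at 340 nm. Where GSH is present, it is added to the mixture. Controls held NADPH and enzyme only (intrinsic oxidase activity).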

Substrate in data set [6]: C=CCSSSCC=C
Described as §3. The method in brief: as §4

Substrate in data set [7]: C=CCSS/C=C\C[S+]([O-])CC=C
The description is as §3. The method in brief:
as §4

B1: Trypanothione reductase (Trypanosoma cruzi), P28593 (protein)
chain: MMSKIFDLVVIGAGSGGLEAAWNAATLYKKRVAVIDVQMVHGPPFFSALGGTCVNVGCVPKKLMVTGAQYMEHLRESAGFGWEFDRTTLRAEWKKLIAVKDEAVLNINKSYEEMFRDTEGLEFFLGWGSLESKNVVNVRESADPASAVKERLETENILLASGSWPHMPNIPGIEHCISSNEAFYLPEPPRRVLTVGGGFISVEFAGIFNAYKPKDGQVTLCYRGEMILRGFDHTLREELTKQLTANGIQILTKENPAKVELNADGSKSVTFESGKKMDFDLVMMAIGRSPRTKDLQLQNAGVMIKNGGVQVDEYSRTNVSNIYAIGDVTNRVMLTPVAINEAAALVDTVFGTNPRKTDHTRVASAVFSIPPIGTCGLIEEVASKRYEVVAVYLSSFTPLMHNISGSKYKTFVAKIITNHSDGTVLGVHLLGDNAPEIIQGVGICLKLNAKISDFYNTIGVHPTSAEELCSMRTPSYYYVKGEKMEKPSEASL
As for B1, the Km (in general, the concentration of substrate that gives half-maximal velocity) in data set [1] is more than 2000 µM; in data set [2] it was not below 2000 µM; in data set [3], more than 2000 µM; in data set [4], more than 2000 µM.

B2: Glutathione reductase, mitochondrial (Homo sapiens), P00390 (protein)
chain: MALLPRALSAGAGPSWRRAARAFRGFLLLLPEPAALTRALSRAMACRQEPQPQGPPPAAGAVASYDYLVIGGGSGGLASARRAAELGARAAVVESHKLGGTCVNVGCVPKKVMWNTAVHSEFMHDHADYGFPSCEGKFNWRVIKEKRDAYVSRLNAIYQNNLTKSHIEIIRGHAAFTSDPKPTIEVSGKKYTAPHILIATGGMPSTPHESQIPGASLGITSDGFFQLEELPGRSVIVGAGYIAVEMAGILSALGSKTSLMIRHDKVLRSFDSMISTNCTEELENAGVEVLKFSQVKEVKKTLSGLEVSMVTAVPGRLPVMTMIPDVDCLLWAIGRVPNTKDLSLNKLGIQTDDKGHIIVDEFQNTNVKGIYAVGDVCGKALLTPVAIAAGRKLAHRLFEYKEDSKLDYNNIPTVVFSHPPIGTVGLTEDEAIHKYGIENVKTYSTSFTPMYHAVTKRKTKCVMKMVCANKEEKVVGIHMQGLGCDEMLQGFAVAVKMGATKADFDNTVAIHPTSSEELVTLR
For the protein B2, the Km in data set [5] was determined as 800 µM; in data set [6] it was 160 µM; in data set [7], 380 µM.
